# Source: ChEMBL document CHEMBL4130366, “Design, synthesis and antiproliferative activity of thiazolo[5,4-d]pyrimidine derivatives through the atom replacement strategy” (Eur J Med Chem, 2017)
# Active and inactive are the calls of the source. The rule behind the calls is not given here.
# Key:
# MGC-803 = test: Antiproliferative activity against human MGC803 cells after 72 hrs by MTT assay; assay type: functional, cell-based; conditions: MGC-803, 72 h
# How it was run: (§1)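 Cells in exponential growth plated at 3,000 per well, left 24 h, then medium replaced with fresh medium carrying a range of compound concentrations; 72 h exposure, MTT read at 570 nm.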
# ECa-109 cell line = test: Antiproliferative activity against human EC109 cells after 72 hrs by MTT assay; assay type: functional, cell-based; conditions: ECa-109, 72 h; how it was run: as §1
# HGC-27 [1] = test: Antiproliferative activity against human HGC27 cells after 72 hrs by MTT assay; assay type: functional, cell-based; conditions: HGC-27, 72 h; how it was run: as §1
# MCF7 = test: Antiproliferative activity against human MCF7 cells after 72 hrs by MTT assay; assay type: functional, cell-based; conditions: MCF7, 72 h; how it was run: as §1
# GES1 = test: Cytotoxicity against human GES-1 cells assessed as reduction in cell viability after 72 hrs by MTT assay; assay type: cell-based; conditions: GES1, 72 h
# How it was run: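 Normal human gastric epithelial cells in exponential growth seeded at 3,000 cells/well, allowed 24 h, then medium replaced with fresh medium containing a range of compound concentrations. Exposure 72 h, then MTT, viability read at 570 nm.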
# HGC-27 [2] = test: Inhibition of colony formation in human HGC27 cells at 4 uM after 9 days by crystal violet staining based assay; assay type: functional; conditions: HGC-27, 216 h
# How it was run: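 HGC-27 seeded at 1000 cells/well, 24 h, then fresh medium with compound for 9 days. PBS washes, 4% paraformaldehyde fixation, 0.1% crystal violet stain. Colonies (>10 cells) counted from images. Inhibition rate = (1 − treated count/control count) × 100%. Triplicate.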
# [3] = Selectivity index, ratio of IC50 for human GES-1 cells to IC50 for human HGC27 cells; assay type: toxicity; conditions: GES-1 cells and HGC27 cells, read-out: Ratio IC50
# How it was run: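 GES-1 normal gastric epithelial cells and HGC-27 tested by the same MTT protocol (3,000 cells/well, 24 h attachment, 72 h exposure, 570 nm). SI calculated as IC50(GES-1)/IC50(HGC-27). IC50s are means ± SD of three independent experiments.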
# HGC-27 [4] = test: Induction of apoptosis in human HGC27 cells assessed as apoptotic cells at 5 uM after 24 hrs by Annexin-V-FITC/propidium iodide-double staining based flow cytometry (reference value: 1.8%); assay type: functional
# HGC-27 [5] = test: Induction of apoptosis in human HGC27 cells assessed as increase in Bax expression after 24 hrs by Western blot analysis; assay type: functional, cell-based
# How it was run: (§2)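 HGC-27 exposed to compound at several concentrations for 24 h, lysed in RIPA with protease inhibitors for 30 min, spun at 12,000 rpm for 10 min at 4 °C. Protein measured by BCA, run on SDS-PAGE, transferred to nitrocellulose. Blocked with 5% skim milk for 2 h, primary antibodies overnight at 4 °C, secondary 1:5000 for 2 h, ECL detection.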
# HGC-27 [6] = test: Induction of apoptosis in human HGC27 cells assessed as apoptotic cells at 2 uM after 24 hrs by Annexin-V-FITC/propidium iodide-double staining based flow cytometry (reference value: 1.8%); assay type: functional
# HGC-27 [7] = test: Antimigratory activity in human HGC27 cells after 48 hrs by wound healing assay; assay type: functional, cell-based
# How it was run: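 HGC-27 grown in 24-well plates, monolayer scratched with a 10 µL pipette tip, then exposed to compound at several concentrations. Wound closure photographed by inverted microscope after the incubation times stated.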
# HGC-27 [8] = test: Induction of apoptosis in human HGC27 cells assessed as increase in cleaved caspase 9 expression after 24 hrs by Western blot analysis; assay type: functional, cell-based; how it was run: as §2
# HGC-27 [9] = test: Induction of apoptosis in human HGC27 cells assessed as decrease in Bcl2 expression up to 5 uM after 24 hrs by Western blot analysis; assay type: functional, cell-based; how it was run: as §2
# HGC-27 [10] = test: Induction of apoptosis in human HGC27 cells assessed as apoptotic cells at 1 uM after 24 hrs by Annexin-V-FITC/propidium iodide-double staining based flow cytometry (reference value: 1.8%); assay type: functional
# HGC-27 [11] = test: Induction of apoptosis in human HGC27 cells assessed as chromatin shrinkage at 2 to 5 uM after 24 hrs by Hoechst 33258 staining-based fluorescence microscopy; assay type: functional, cell-based
# How it was run: (§3)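 HGC-27 at 2×10⁵/well attached overnight, exposed to compound at several concentrations for 24 h, then stained with Hoechst 33258 for 30 min in the dark. Morphology scored by fluorescence microscopy.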
# HGC-27 [12] = test: Induction of apoptosis in human HGC27 cells assessed as increase in cleaved caspase 3 expression after 24 hrs by Western blot analysis; assay type: functional, cell-based; how it was run: as §2
# HGC-27 [13] = test: Induction of apoptosis in human HGC27 cells assessed as formation of apoptotic bodies at 2 to 5 uM after 24 hrs by Hoechst 33258 staining-based fluorescence microscopy; assay type: functional, cell-based; how it was run: as §3
# HGC-27 [14] = test: Induction of apoptosis in human HGC27 cells after 24 hrs by Annexin-V-FITC/propidium iodide-double staining based flow cytometry; assay type: functional, cell-based
# HGC-27 [15] = test: Induction of apoptosis in human HGC27 cells assessed as cell rounding at 2 to 5 uM after 24 hrs by Hoechst 33258 staining-based fluorescence microscopy; assay type: functional; how it was run: as §3
Structure (SMILES),IC50 (MGC-803) [µM],IC50 (ECa-109 cell line) [µM],IC50 (HGC-27 [1]) [µM],IC50 (MCF7) [µM],also measured
CCCSc1nc(Sc2ccc(C)cc2)c2nc(Nc3ccccc3)sc2n1,4.73,25,4.65,> 64,–
CCCSc1nc(Sc2ccc(C)cc2)c2nc(Nc3cc(OC)c(OC)c(OC)c3)sc2n1,> 64,23.9,6.03,> 64,–
O=c1[nH]cc(F)c(=O)[nH]1 [FLUOROURACIL],–,5.01,11,7.21,IC50 (GES1): 8.59 µM
c1ccc(CSc2nc(Sc3nncs3)c3nc(Nc4ccccc4)sc3n2)cc1,> 64,10.6,18.9,38.7,–
CCCSc1nc(Sc2nccn2C)c2nc(Nc3ccccc3)sc2n1,30,> 64,4.03,> 64,–
CCCSc1nc(Sc2ncccn2)c2nc(Nc3ccccn3)sc2n1,11.2,> 64,12.2,> 64,–
CCCSc1nc(Sc2ccc(Cl)cc2)c2nc(Nc3ccccc3)sc2n1,9.33,19.6,8.87,44.2,–
CCCSc1nc(Sc2nncs2)c2nc(Nc3cccc4ccccc34)sc2n1,> 64,> 64,22.7,> 64,–
Cc1ccc(Sc2nc(SCc3ccccc3)nc3sc(Nc4ccccc4)nc23)cc1,12.2,2.69,1.22,8.55,inhibition at 4 µM (HGC-27 [2]): 79%; selectivity ratio [3]: 24.1; Activity (HGC-27 [4]): 67.9%; Activity (HGC-27 [5]): Dose-dependent effect; Activity (HGC-27 [6]): 31.8%; Activity (HGC-27 [7]): Dose-dependent effect; Activity (HGC-27 [8]): Dose-dependent effect; IC50 (GES1): 29.4 µM; Activity (HGC-27 [9]): Active; Activity (HGC-27 [10]): 10.01%; Activity (HGC-27 [11]): Active; Activity (HGC-27 [12]): Dose-dependent effect; Activity (HGC-27 [13]): Active; Activity (HGC-27 [14]): Dose-dependent effect; Activity (HGC-27 [15]): Active
CCCSc1nc(Sc2ncccn2)c2nc(Nc3ccccc3)sc2n1,9.82,49.6,9.55,13.2,–
CCCSc1nc(Sc2nncs2)c2nc(Nc3ccccn3)sc2n1,10.2,> 64,18.2,11.6,–
CCCSc1nc(Sc2nc3ccccc3s2)c2nc(Nc3ccccc3)sc2n1,14.2,24.3,12.2,> 64,–
CCCSc1nc(Sc2nccs2)c2nc(Nc3ccccc3)sc2n1,23.4,> 64,2.21,> 64,–
CCCSc1nc(Sc2nncs2)c2nc(Nc3ccccc3)sc2n1,10.7,> 64,5.07,8.55,–
CCCSc1nc(Sc2ccc(C)cc2)c2nc(Nc3ccccn3)sc2n1,> 64,> 64,7.28,34.2,–
CCCSc1nc(Sc2nnc(N)s2)c2nc(Nc3ccccc3)sc2n1,12.8,> 64,> 64,> 64,–
CCCSc1nc(Sc2nnnn2CCN(C)C)c2nc(Nc3ccccc3)sc2n1,18.5,> 64,6.51,14.5,–
CCCSc1nc(Sc2ccc(C)cc2)c2nc(Nc3cccc4ccccc34)sc2n1,46.2,> 64,> 64,> 64,–
